An excerpt weighted towards active compounds, which were near 1.9% of everything screened.
PGC1a acetyl inh – PGC1a acetylation modulation, inhibitor mode; inhibition, % at 15.6 µM; 350,000 tested, 0.17% active; AID 651687; U2OS PGC1a acetylation, AlphaScreen anti-acetyl-lysine; with virally co-expressed GCN5 acetyltransferase;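 active = every replicate shows inhibition of at least 40%; inconclusive = mean inhibition at least 40% but some replicate below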;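 note: 0% = neutral control wells and 100% = positive control wells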
Cneo AK release – causes C. neoformans cell lysis; adenylate kinase release luminescence, 4 h; normalised: neutral wells 0, clomiphene wells 100; lysis activity, % at 15 µM; 360,000 tested, 0.2% active;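 active = mean lysis activity across replicates of at least 80%, whatever share of replicates individually reach that level; inactive = mean lysis activity below 80%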
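Material: C. neoformans cells | Amount: Yeast cell density of 5 × 10^6 cells/mL | Medium: Fresh YPD growth medium | Dosing: Single dose | Times: Static 4 h at 37 °C with compound, 1 h detection | Detection: AK luminescence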
XiGFP reactiv – X-chromosome reactivation activator. XiGFP mouse fibroblasts, % GFP-positive cells imaging, 3 d; cells co-treated with 5-aza-dC sensitizer; scaled so ellipticine positive control = 100%. 360,000 tested, 0.055% active. AID 743238. activation, % at 7.58 µM;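 active = mean normalized replicate activation at least 10% and every replicate at or above 10%; inconclusive = only one of the two criteria met; inactive = mean below 10% and not all replicates reach 10%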;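 note: 0% = median of on-plate neutral control wells and 100% = ellipticine 6 µM median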
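Assay system – SV40-immortalized XiGFP fibroblast cells, line 68-5-11 · Buffer or medium – DMEM supplemented with 5-aza-dC as sensitizing agent · Dosing – one concentration, pinned · Benchmarks – positive control ellipticine, 6 µM final · Times – 3 days compound exposure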
FN deposit inh – fibronectin deposition inhibition; AH1F fibroblasts, Alexa488-fibronectin deposition fluorescence, overnight; inhibition, % at 12.6 µM; 350,000 tested, 0.086% active; AID 743247;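 active = mean inhibition across replicates of 30% or more, regardless of how many single replicates reach that level; inconclusive = mean under 30% yet at least half of replicates reach 30%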;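 note: positive control wells lacked labelled fibronectin entirely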
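test system = AH1F fibroblasts assembling fluorescent fibronectin matrix | quantity = 10000 AH1F cells per well | buffer or medium = DMEM plus 2% serum, read in PBS | doses = single dose, pinned | incubation = 1 h cell attachment, overnight exposure to compound and label | detection = fluorescence at 485 nm excitation, 525 nm emission | read-out basis = inhibition from reduced deposited-fibronectin fluorescence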
DENV2 CPE – inhibitors of DENV2 cytopathic effect; DENV2-infected cells, cytopathic effect rescue, plate reader; AID 651640; 350,000 tested, 1.7% active; CPE inhibition, % at 9.99 µM; in the data active = CPE inhibition above about 20%, passing the limit was not always enough; inconclusive = no clear call, values can overlap the other calls; tested in BHK-21 cells;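 note: 0% = median of neutral control wells and 100% = median of positive control wells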
CFTR F508del cor – correctors of CFTR F508del function in bronchial epithelial cells. CFBE cells, YFP halide quenching; stimulated with forskolin plus potentiator P3; % fluorescence drop versus neutral controls. activity (quench increase), % at 7.58 µM. 350,000 tested, 0.36% active;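 active = mean added fluorescence quench of at least 8% versus neutral control, with both replicates also reaching 8%; inconclusive = only one of the mean or replicate conditions met; inactive = mean below 8% and not both replicates reaching 8%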;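 note: cells transiently co-express mutant CFTR-F508del with the halide-sensitive YFP; corrector assay measuring rescue of mutant channel to the surface after 24 h compound exposure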
Starred values were filed as active, the others as inactive; ? = inconclusive; . = no result shown; ! = not active in a repeat.

SMILES	PGC1a acetyl inh	Cneo AK release	XiGFP reactiv	FN deposit inh	DENV2 CPE	CFTR F508del cor
CNC[C@@H](CC1CCCCC1)NC[C@H](CC(C)C)NCCc1cccc(C(F)(F)F)c1	88*	36	?	62*	?	-2
COc1cc(OC)cc(C(=O)c2c(C)c(C#N)c3ccccn23)c1	.	-4	0	8	9	17*
CCC(=O)Nc1ccc2c(c1)C(=O)N(C)C[C@@H](OC)[C@@H](C)CN(C(=O)COC)[C@H](C)CO2	5	3	0	-3	22*	-3
CC(C)C#Cc1ccc2c(c1)O[C@@H](CN(C)C(=O)CN(C)C)[C@@H](C)CN([C@@H](C)CO)S2(=O)=O	-5	-1	0	.	31*	0
C[C@H](CO)N1C[C@H](C)[C@H](CN(C)C(=O)C2CC2)OCc2cnnn2CCCC1=O	-2	-1	0	-5	113*!	0
COc1ccccc1C#Cc1ccc2c(c1)[C@H]1[C@H](CCN1C(=O)c1ccncc1)[C@H](CO)N2	1	0	.	.	36*	4
CN1C(=O)c2cc(NC(=O)c3ccc4c(c3)OCO4)ccc2OC[C@H]2O[C@@H](CC(=O)O)CC[C@H]21	5	41	0	4	69*	2
CCOc1ccc(/C=N/NC(=O)c2ccc(F)cc2)cc1CN1CC2CC(C1)c1cccc(=O)n1C2 (stereo not drawn)	1	1	.	.	20*	1
CC(=O)[C@@]1(O)Cc2c(O)c3c(c(O)c2[C@H](O[C@H]2C[C@H](N)[C@H](O)[C@H](C)O2)C1)C(=O)c1ccccc1C3=O	.	12	109*	-67	-13	22*
CCS(=O)(=O)N1[C@@H](CO)[C@@H](c2ccccc2)C12CN(C(=O)C1CC1)C2	3	.	0	-2	0	0
O=C(NC1CCCCC1)N1CC(=O)N2[C@H](CO)[C@@H](c3ccc(-c4cccnc4)cc3)[C@H]2C1	-2	.	0	-4	7	8
Cc1ccc(S(=O)(=O)NCCC(=O)OCC(=O)N(Cc2ccccc2)C(C)(C)C)cc1	.	.	0	-11	12	-2
CCc1c(C(=O)Nc2cc(C(=O)OC)ccc2C)csc1C	-6	0	0	-4	88*	0
CCCNC(=O)[C@@H]1[C@@H](CO)[C@@H]2Cn3c(ccc(C4=CCCCC4)c3=O)[C@H]1N2C(=O)CC	.	.	0	.	.	0
O=C(c1ccccc1)N1CC(=O)N2[C@H](C1)[C@H](c1ccc(C#CCC3CCCC3)cc1)[C@@H]2CO	-8	.	0	.	-2	2
C=CC[C@@]1(C(=O)N2CCOCC2)N=C(c2ccc(OCCCO)cc2)O[C@@H]1c1ccccc1	.	1	.	.	-1	1
CCC(=O)N(C[C@H]1[C@H](c2ccccc2)[C@@H](CO)N1S(C)(=O)=O)C(C)C	.	.	0	-4	.	.
O=C(Cc1cccnc1)N1CC2(C1)[C@@H](c1ccccc1)[C@@H](CO)N2C(=O)C1CCCC1	-8	.	0	-3	2	-2
O=C([C@@H]1[C@@H](CO)[C@@H]2Cn3c(ccc(C4=CCCCC4)c3=O)[C@H]1N2)N1CCCCC1	.	35	0	.	35*	.
C=CCn1c(SCC(=O)N(C)C2CCS(=O)(=O)C2)nc2ccccc2c1=O (stereo not drawn)	.	.	0	4	7	19*
O=S(=O)(N[C@H]1CC[C@H](CCNS(=O)(=O)c2ccccc2Cl)O[C@H]1CO)c1ccccc1	-24	55	0	.	-1	1
O=C(NCC1CCCCC1)[C@@H]1[C@@H](CO)[C@@H]2Cn3c(cccc3=O)[C@H]1N2C(=O)c1ccncc1	.	0	0	-3	-1	2
CO[C@@H]1CN(C)C(=O)c2cc(NS(=O)(=O)c3ccccc3Cl)ccc2OC[C@H](C)NC[C@@H]1C	-3	-1	0	5	-11	-2
CCCNC(=O)N1CC2(C1)[C@H](c1ccccc1)[C@H](CO)N2C(=O)C1CCCCC1	2	.	0	-2	65*	4
COc1ccc(S(=O)(=O)N(C)C[C@H]2OCCCC[C@@H](C)Oc3ccc(NS(C)(=O)=O)cc3C(=O)N([C@@H](C)CO)C[C@@H]2C)cc1	-25	3	0	.	22*	-2
SMILES	PGC1a acetyl inh	Cneo AK release	XiGFP reactiv	FN deposit inh	DENV2 CPE	CFTR F508del cor
CCN(C[C@H]1N[C@@](C)(C(=O)OC)[C@H]2C(=O)N(C)C(=O)[C@@H]12)S(=O)(=O)c1ccc(-c2ccccc2)cc1	.	3	0	-4	20*	2
COc1cccc(NC(=O)N(C)C[C@@H]2OCc3cnnn3CCCC(=O)N([C@@H](C)CO)C[C@H]2C)c1	7	-1	0	-1	-6	2
CCC(=O)Nc1ccc2c(c1)C(=O)N(C)[C@@H]1CC[C@H](CC(=O)NC3Cc4ccccc4C3)O[C@H]1CO2	2	7	0	-7	?	1
CCN1C(Nc2ccccc2)=NC[C@@H]1CC(C)C	4	1	0	-8	22*	0
Cc1ccc(S(=O)(=O)Nc2ccc3c(c2)CC(=O)N([C@@H](C)CO)C[C@@H](C)[C@@H](CN(C)S(=O)(=O)c2cn(C)cn2)O3)cc1	-13	2	-1	.	4	0
CCCNC(=O)c1ccc2c(=O)c(O)c(-c3cccc(Br)c3)[nH]c2c1	.	-1	0	6	-18	8.4*
C[C@@H]1CN([C@@H](C)CO)C(=O)c2cc(NC(=O)Nc3cccc4ccccc34)ccc2O[C@@H]1CN(C)C(=O)Nc1ccccc1	-3	107*	0	.	8	2
C=CCOc1ccccc1OCC(O)CNC(C)C (stereo not drawn)	-7	0	0	-1	40*	-3
COc1ccc(S(=O)(=O)Nc2ccc3c(c2)C(=O)N([C@@H](C)CO)C[C@H](C)[C@H](CN(C)C(=O)Nc2cccc4ccccc24)OCCCC[C@@H](C)O3)cc1	-4	.	0	.	-10	-2
CCCC#Cc1cnc2c(c1)C(=O)N([C@@H](C)CO)C[C@@H](C)[C@@H](CN(C)C(=O)c1cnccn1)O2	-7	2	0	2	13	-1
C/C=C/c1ccc([C@@H]2[C@H](CO)N3CCCCN(S(=O)(=O)c4ccccc4)C[C@@H]23)cc1	-5	0	0	.	10	31*
COc1ccc(S(=O)(=O)Nc2ccc3c(c2)CC(=O)N([C@@H](C)CO)C[C@@H](C)[C@H](CN(C)C(=O)NC(C)C)O3)cc1	4	0	0	-16	35*	1
C[C@@H]1CN([C@H](C)CO)C(=O)c2cc(/C=C/c3ccccc3)cnc2O[C@H]1CN(C)C	0	-1	0	7	-13	0
